Assay [1] concerns the target Delta-type opioid receptor (Homo sapiens, UniProt P41143). The assay can be described thus: Displacement of [125I]IOXY from human recombinant delta opioid receptor expressed in CHO cells. It counts as cell-based. Summed up: (§1)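 Radioligand displacement run in CHO cells stably transfected to express the μ-, δ- or κ-opioid receptor, each receptor in its own line. The method follows the authors' earlier procedure. Each value comes from n=3 determinations.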

In assay [2] the target is Kappa-type opioid receptor (Homo sapiens, UniProt P41145). The assay can be described thus: Displacement of [125I]IOXY from human recombinant kappa opioid receptor expressed in CHO cells. Format: cell-based. In outline: as §1
Chain of Kappa-type opioid receptor (P41145 whole entry): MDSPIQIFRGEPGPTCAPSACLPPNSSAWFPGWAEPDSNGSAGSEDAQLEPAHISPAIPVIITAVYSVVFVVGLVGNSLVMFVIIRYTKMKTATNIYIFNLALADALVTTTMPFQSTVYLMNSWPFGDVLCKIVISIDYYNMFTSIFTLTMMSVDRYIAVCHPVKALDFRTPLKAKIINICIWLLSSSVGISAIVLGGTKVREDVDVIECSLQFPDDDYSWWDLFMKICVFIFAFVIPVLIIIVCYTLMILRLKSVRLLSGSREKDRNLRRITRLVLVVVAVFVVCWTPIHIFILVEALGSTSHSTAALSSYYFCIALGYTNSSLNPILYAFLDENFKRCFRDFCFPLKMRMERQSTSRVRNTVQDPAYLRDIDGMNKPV
In general terms: In a radioligand displacement assay an active substance lowers the binding of a labelled ligand.

The target in assay [3] is T1, Mu-type opioid receptor (Homo sapiens, UniProt P35372). The assay can be described thus: Displacement of [125I]IOXY from human recombinant mu opioid receptor expressed in CHO cells. It counts as cell-based. In outline: as §1
T1 sequence (P35372 whole entry): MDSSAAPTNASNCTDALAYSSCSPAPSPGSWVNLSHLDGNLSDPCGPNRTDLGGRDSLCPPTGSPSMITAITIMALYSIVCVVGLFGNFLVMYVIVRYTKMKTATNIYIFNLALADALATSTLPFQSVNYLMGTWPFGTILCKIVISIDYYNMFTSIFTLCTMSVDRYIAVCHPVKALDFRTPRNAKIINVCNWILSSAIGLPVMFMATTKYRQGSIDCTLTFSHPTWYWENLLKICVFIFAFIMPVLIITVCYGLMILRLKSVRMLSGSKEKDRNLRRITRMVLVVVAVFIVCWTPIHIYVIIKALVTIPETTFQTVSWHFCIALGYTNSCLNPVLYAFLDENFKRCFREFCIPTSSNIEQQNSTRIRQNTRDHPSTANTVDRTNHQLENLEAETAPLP
Assay [4] concerns the target T1, Mu-type opioid receptor. The assay can be described thus: Binding affinity to mu opioid receptor.

As usually defined, the Ki is a dissociation constant, usually derived from enzyme kinetics or from competition with a known ligand.

Chain of Delta-type opioid receptor (P41143 whole entry): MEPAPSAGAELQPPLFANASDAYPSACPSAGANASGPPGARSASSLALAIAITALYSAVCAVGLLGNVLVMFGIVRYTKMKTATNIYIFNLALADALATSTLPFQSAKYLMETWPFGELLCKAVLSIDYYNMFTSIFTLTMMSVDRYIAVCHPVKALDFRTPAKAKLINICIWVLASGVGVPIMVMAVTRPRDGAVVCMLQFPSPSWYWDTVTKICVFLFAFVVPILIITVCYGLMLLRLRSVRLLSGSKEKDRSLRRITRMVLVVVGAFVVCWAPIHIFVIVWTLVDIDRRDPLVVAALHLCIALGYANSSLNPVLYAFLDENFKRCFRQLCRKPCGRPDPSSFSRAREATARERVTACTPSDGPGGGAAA

Regarding `Oc1ccc2c(c1)[C@]13CCC[C@H](C1)N(CCc1ccccc1)C[C@@H]3O2` (relative stereo), the inhibition constant (Ki) in assay [1] amounted to 2.53 µM; in assay [2], 0.56 µM; at Mu-type opioid receptor [3], 1.22 µM.
For the molecule `Oc1cccc2c1O[C@@H]1[C@@H]3CCC[C@]21CCN3CCc1ccccc1`, the affinity at Mu-type opioid receptor [4], expressed as Ki, was 0.007 µM.
